Data: ChEMBL document CHEMBL1944511, “Bakuchiol derivatives as novel and potent cytotoxic agents: a report” (Eur J Med Chem, 2012)

Assays:
MCF7 [1] = assay: Growth inhibition of human MCF7 cells at 50 uM after 48 hrs by sulpharhodamine B assay; format: functional; conditions: MCF7, 48 h, read-out: GI
Procedure, shortened: (§1)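 This is the SRB protein-stain assay on adherent cells in RPMI-1640/MEM with 10% FCS. Each compound in DMSO (vehicle <0.2%) was applied at a single fixed concentration for 48 h. Cells were fixed with TCA and stained with SRB, and the dye was solubilised in Tris and read at 570/620 nm. Percent growth inhibition is relative to vehicle-treated controls, reported as mean ± SD of three experiments run in triplicate.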

A549 [2] = assay: Growth inhibition of human A549 cells at 50 uM after 48 hrs by sulpharhodamine B assay; format: functional; conditions: A549, 48 h, read-out: GI; procedure, shortened: as §1
PC-3 [3] = assay: Growth inhibition of human PC3 cells at 50 uM after 48 hrs by sulpharhodamine B assay; format: functional; conditions: PC-3, 48 h, read-out: GI
Procedure, shortened: (§2)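 Cells grown in RPMI-1640/MEM with 10% FCS, penicillin/streptomycin, 37 °C, 5% CO2. Seeded in 96-well plates, allowed to adhere overnight, then exposed 48 h to analogs in DMSO (vehicle <0.2% in controls). TCA-fixed, stained with 0.4% SRB in 1% acetic acid, dye solubilized in 10 mM Tris base, OD 570 nm (ref 620 nm). Mean ± SD of three experiments run in triplicate.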

OVCAR-5 [4] = assay: Growth inhibition of human OVCAR5 cells at 50 uM after 48 hrs by sulpharhodamine B assay; format: functional; conditions: OVCAR-5, 48 h, read-out: GI; procedure, shortened: as §1
IMR-32 [5] = assay: Growth inhibition of human IMR32 cells at 50 uM after 48 hrs by sulpharhodamine B assay; format: functional; conditions: IMR-32, 48 h, read-out: GI; procedure, shortened: as §1
HeLa [6] = assay: Growth inhibition of human HeLa cells at 50 uM after 48 hrs by sulpharhodamine B assay; format: functional; conditions: read-out: GI; procedure, shortened: as §1
THP-1 [7] = assay: Growth inhibition of human THP1 cells at 50 uM after 48 hrs by sulpharhodamine B assay; format: functional; conditions: THP-1, 48 h, read-out: GI; procedure, shortened: as §2
A549 [8] = assay: Growth inhibition of human A549 cells at 20 uM after 48 hrs by sulpharhodamine B assay; format: functional; conditions: A549, 48 h, read-out: GI; procedure, shortened: as §1
PC-3 [9] = assay: Growth inhibition of human PC3 cells at 20 uM after 48 hrs by sulpharhodamine B assay; format: functional; conditions: PC-3, 48 h, read-out: GI; procedure, shortened: as §1
IMR-32 [10] = assay: Growth inhibition of human IMR32 cells at 20 uM after 48 hrs by sulpharhodamine B assay; format: functional; conditions: IMR-32, 48 h, read-out: GI; procedure, shortened: as §1
THP-1 [11] = assay: Growth inhibition of human THP1 cells at 20 uM after 48 hrs by sulpharhodamine B assay; format: functional; conditions: THP-1, 48 h, read-out: GI; procedure, shortened: as §2
MCF7 [12] = assay: Growth inhibition of human MCF7 cells at 30 uM after 48 hrs by sulpharhodamine B assay; format: functional; conditions: MCF7, 48 h, read-out: GI; procedure, shortened: as §1
A549 [13] = assay: Growth inhibition of human A549 cells at 30 uM after 48 hrs by sulpharhodamine B assay; format: functional; conditions: A549, 48 h, read-out: GI; procedure, shortened: as §1
PC-3 [14] = assay: Growth inhibition of human PC3 cells at 30 uM after 48 hrs by sulpharhodamine B assay; format: functional; conditions: PC-3, 48 h, read-out: GI; procedure, shortened: as §2
OVCAR-5 [15] = assay: Growth inhibition of human OVCAR5 cells at 30 uM after 48 hrs by sulpharhodamine B assay; format: functional; conditions: OVCAR-5, 48 h, read-out: GI; procedure, shortened: as §1
IMR-32 [16] = assay: Growth inhibition of human IMR32 cells at 30 uM after 48 hrs by sulpharhodamine B assay; format: functional; conditions: IMR-32, 48 h, read-out: GI; procedure, shortened: as §1
HeLa [17] = assay: Growth inhibition of human HeLa cells at 30 uM after 48 hrs by sulpharhodamine B assay; format: functional; conditions: read-out: GI; procedure, shortened: as §1
THP-1 [18] = assay: Growth inhibition of human THP1 cells at 30 uM after 48 hrs by sulpharhodamine B assay; format: functional; conditions: THP-1, 48 h, read-out: GI; procedure, shortened: as §2
MCF7 [19] = assay: Growth inhibition of human MCF7 cells at 10 uM after 48 hrs by sulpharhodamine B assay; format: functional; conditions: MCF7, 48 h, read-out: GI; procedure, shortened: as §1
MCF7 [20] = assay: Growth inhibition of human MCF7 cells at 5 uM after 48 hrs by sulpharhodamine B assay; format: functional; conditions: MCF7, 48 h, read-out: GI; procedure, shortened: as §1
HEp-2 [21] = assay: Growth inhibition of human Hep2 cells at 50 uM after 48 hrs by sulpharhodamine B assay; format: functional; conditions: HEp-2, 48 h, read-out: GI; procedure, shortened: as §1
HEp-2 [22] = assay: Growth inhibition of human Hep2 cells at 30 uM after 48 hrs by sulpharhodamine B assay; format: functional; conditions: HEp-2, 48 h, read-out: GI; procedure, shortened: as §1
HEp-2 [23] = assay: Growth inhibition of human Hep2 cells at 20 uM after 48 hrs by sulpharhodamine B assay; format: functional; conditions: HEp-2, 48 h, read-out: GI; procedure, shortened: as §1
HEp-2 [24] = assay: Growth inhibition of human Hep2 cells at 10 uM after 48 hrs by sulpharhodamine B assay; format: functional; conditions: HEp-2, 48 h, read-out: GI; procedure, shortened: as §1
HEp-2 [25] = assay: Growth inhibition of human Hep2 cells at 5 uM after 48 hrs by sulpharhodamine B assay; format: functional; conditions: HEp-2, 48 h, read-out: GI; procedure, shortened: as §1
A549 [26] = assay: Growth inhibition of human A549 cells at 10 uM after 48 hrs by sulpharhodamine B assay; format: functional; conditions: A549, 48 h, read-out: GI; procedure, shortened: as §1
A549 [27] = assay: Growth inhibition of human A549 cells at 5 uM after 48 hrs by sulpharhodamine B assay; format: functional; conditions: A549, 48 h, read-out: GI; procedure, shortened: as §1
DU-145 [28] = assay: Growth inhibition of human DU145 cells at 20 uM after 48 hrs by sulpharhodamine B assay; format: functional; conditions: DU-145, 48 h, read-out: GI; procedure, shortened: as §1
DU-145 [29] = assay: Growth inhibition of human DU145 cells at 10 uM after 48 hrs by sulpharhodamine B assay; format: functional; conditions: DU-145, 48 h, read-out: GI; procedure, shortened: as §1
DU-145 [30] = assay: Growth inhibition of human DU145 cells at 5 uM after 48 hrs by sulpharhodamine B assay; format: functional; conditions: DU-145, 48 h, read-out: GI; procedure, shortened: as §1
THP-1 [31] = assay: Growth inhibition of human THP1 cells at 10 uM after 48 hrs by sulpharhodamine B assay; format: functional; conditions: THP-1, 48 h, read-out: GI; procedure, shortened: as §2
THP-1 [32] = assay: Growth inhibition of human THP1 cells at 5 uM after 48 hrs by sulpharhodamine B assay; format: functional; conditions: THP-1, 48 h, read-out: GI; procedure, shortened: as §2
PC-3 [33] = assay: Growth inhibition of human PC3 cells at 10 uM after 48 hrs by sulpharhodamine B assay; format: functional; conditions: PC-3, 48 h, read-out: GI; procedure, shortened: as §1
PC-3 [34] = assay: Growth inhibition of human PC3 cells at 5 uM after 48 hrs by sulpharhodamine B assay; format: functional; conditions: PC-3, 48 h, read-out: GI; procedure, shortened: as §2
IMR-32 [35] = assay: Growth inhibition of human IMR32 cells at 10 uM after 48 hrs by sulpharhodamine B assay; format: functional; conditions: IMR-32, 48 h, read-out: GI; procedure, shortened: as §1
IMR-32 [36] = assay: Growth inhibition of human IMR32 cells at 5 uM after 48 hrs by sulpharhodamine B assay; format: functional; conditions: IMR-32, 48 h, read-out: GI; procedure, shortened: as §1
HCT-15 [37] = assay: Growth inhibition of human HCT15 cells at 20 uM after 48 hrs by sulpharhodamine B assay; format: functional; conditions: HCT-15, 48 h, read-out: GI; procedure, shortened: as §1
HCT-15 [38] = assay: Growth inhibition of human HCT15 cells at 10 uM after 48 hrs by sulpharhodamine B assay; format: functional; conditions: HCT-15, 48 h, read-out: GI; procedure, shortened: as §1
HCT-15 [39] = assay: Growth inhibition of human HCT15 cells at 5 uM after 48 hrs by sulpharhodamine B assay; format: functional; conditions: HCT-15, 48 h, read-out: GI; procedure, shortened: as §1
THP-1 [40] = assay: Cytotoxicity against human THP1 cells after 48 hrs by sulpharhodamine B assay; format: functional, cell-based; conditions: THP-1, 48 h
Procedure, shortened: (§3)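 Cells were grown in RPMI-1640/MEM with 10% FCS and penicillin/streptomycin at 37 °C under 5% CO2, then seeded and left to adhere overnight. Analogs in DMSO (vehicle <0.2%) were added at several concentrations for 48 h. Cells were fixed with cold 50% TCA, stained with 0.4% SRB in 1% acetic acid, solubilised in 10 mM Tris, and read at OD 570/620 nm. IC50 came from non-linear regression.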

DU-145 [41] = assay: Cytotoxicity against human DU145 cells after 48 hrs by sulpharhodamine B assay; format: functional, cell-based; conditions: DU-145, 48 h; procedure, shortened: as §3
PC-3 [42] = assay: Cytotoxicity against human PC3 cells after 48 hrs by sulpharhodamine B assay; format: functional, cell-based; conditions: PC-3, 48 h; procedure, shortened: as §3
HEp-2 [43] = assay: Cytotoxicity against human Hep2 cells after 48 hrs by sulpharhodamine B assay; format: functional, cell-based; conditions: HEp-2, 48 h; procedure, shortened: as §3
MCF7 [44] = assay: Cytotoxicity against human MCF7 cells after 48 hrs by sulpharhodamine B assay; format: functional, cell-based; conditions: MCF7, 48 h; procedure, shortened: as §3
A549 [45] = assay: Cytotoxicity against human A549 cells after 48 hrs by sulpharhodamine B assay; format: functional, cell-based; conditions: A549, 48 h; procedure, shortened: as §3
SF-295 = assay: Cytotoxicity against human SF295 cells after 48 hrs by sulpharhodamine B assay; format: functional, cell-based; conditions: SF-295, 48 h; procedure, shortened: as §3
HCT-15 [46] = assay: Cytotoxicity against human HCT15 cells after 48 hrs by sulpharhodamine B assay; format: functional, cell-based; conditions: HCT-15, 48 h; procedure, shortened: as §3
MCF7 [47] = assay: Growth inhibition of human MCF7 cells at 20 uM after 48 hrs by sulpharhodamine B assay; format: functional; conditions: MCF7, 48 h, read-out: GI; procedure, shortened: as §1

C=C[C@@](C)(/C=C/c1ccc(OC(C)=O)cc1)CCC=C(C)C [ACETYLBAKUCHIOL]
inhibition of growth at 50 µM (MCF7 [1]): 75%
inhibition of growth at 50 µM (A549 [2]): 72%
inhibition of growth at 50 µM (PC-3 [3]): 67%
inhibition of growth at 50 µM (OVCAR-5 [4]): 71%
inhibition of growth at 50 µM (IMR-32 [5]): 71%
inhibition of growth at 50 µM (HeLa [6]): 63%
inhibition of growth at 50 µM (THP-1 [7]): 81%
inhibition of growth at 20 µM (A549 [8]): 1%
inhibition of growth at 20 µM (PC-3 [9]): 45%
inhibition of growth at 20 µM (IMR-32 [10]): 48%
inhibition of growth at 20 µM (THP-1 [11]): 50%
inhibition of growth at 30 µM (MCF7 [12]): 56%
inhibition of growth at 30 µM (A549 [13]): 60%
inhibition of growth at 30 µM (PC-3 [14]): 60%
inhibition of growth at 30 µM (OVCAR-5 [15]): 62%
inhibition of growth at 30 µM (IMR-32 [16]): 59%
inhibition of growth at 30 µM (HeLa [17]): 45%
inhibition of growth at 30 µM (THP-1 [18]): 63%
inhibition of growth at 10 µM (MCF7 [19]): 31%
inhibition of growth at 5 µM (MCF7 [20]): 15%
inhibition of growth at 50 µM (HEp-2 [21]): 52%
inhibition of growth at 30 µM (HEp-2 [22]): 51%
inhibition of growth at 20 µM (HEp-2 [23]): 46%
inhibition of growth at 10 µM (HEp-2 [24]): 30%
inhibition of growth at 5 µM (HEp-2 [25]): 14%
inhibition of growth at 10 µM (A549 [26]): 22%
inhibition of growth at 5 µM (A549 [27]): 13%
inhibition of growth at 20 µM (DU-145 [28]): 42%
inhibition of growth at 10 µM (DU-145 [29]): 29%
inhibition of growth at 5 µM (DU-145 [30]): 19%
inhibition of growth at 10 µM (THP-1 [31]): 44%
inhibition of growth at 5 µM (THP-1 [32]): 34%
inhibition of growth at 10 µM (PC-3 [33]): 32%
inhibition of growth at 5 µM (PC-3 [34]): 21%
inhibition of growth at 10 µM (IMR-32 [35]): 34%
inhibition of growth at 5 µM (IMR-32 [36]): 27%
inhibition of growth at 20 µM (HCT-15 [37]): 57%
inhibition of growth at 10 µM (HCT-15 [38]): 46%
inhibition of growth at 5 µM (HCT-15 [39]): 31%
IC50 (THP-1 [40]): 18 µM
IC50 (DU-145 [41]): 26 µM
IC50 (PC-3 [42]): 23 µM
IC50 (HEp-2 [43]): 20 µM
IC50 (MCF7 [44]): 25 µM
IC50 (A549 [45]): 40 µM
IC50 (SF-295): 8 µM
IC50 (HCT-15 [46]): 11 µM
inhibition of growth at 20 µM (MCF7 [47]): 44%
